In ChEMBL document CHEMBL1135769, “Design, synthesis, and biological evaluation of aryloxyethyl thiocyanate derivatives against Trypanosoma cruzi” (J Med Chem, 2002):

Assays:
Trypanosoma cruzi [1] = experiment: Antiproliferative activity against epimastigote form of Trypanosoma cruzi; assay type: functional, organism-based
Outline: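 Y-strain epimastigotes grown at 28 °C in brain-heart infusion (37 g/L) with hemin chlorohydrate (20 mg/L) and 10% newborn calf serum. Inoculum was (2-3) × 10^6 cells/mL. Compounds were tested at 1, 10, 50 and 100 µg/mL, each in quadruplicate, with at most 1% ethanol. Growth was read as A600. Percent inhibition came from the absorbance change from start to end versus controls, and IC50 was estimated by linear and polynomial regression.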

Trypanosoma cruzi [2] = experiment: Inhibition of growth of uM; assay type: functional
Outline: (§1)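 Epimastigotes (Y strain) were cultured at 28 °C in brain-heart infusion medium with hemin and 10% newborn calf serum, starting at (2-3) × 10^6 cells/mL, with at most 1% ethanol vehicle. Culture density was followed by absorbance at 600 nm. Percent growth inhibition = 100 − (ΔA drug-treated × 100 / ΔA control), where ΔA is the change from start to end of the experiment.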

Trypanosoma cruzi [3] = experiment: Antiparasitic activity against amastigote form of Trypanosoma cruzi
Trypanosoma cruzi [4] = experiment: Inhibition against Trypanosoma cruzi at a concentration of 70 uM; assay type: functional; outline: as §1
Trypanosoma cruzi [5] = experiment: Percent Inhibition of multiplication of Trypanosoma cruzi; assay type: functional
Outline: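 Intracellular assay in L6E9 myoblasts irradiated with 2000 rad, seeded at 1.2 × 10^7 cells/flask in DMEM with 20% FCS and held 24 h at 35 °C. Cells infected 2 h with 5 × 10^7 Y-strain trypomastigotes/flask, then washed. Drugs added at several concentrations with 1.0 µCi [5,6-3H]uracil for 72 h. Percent inhibition of uracil uptake from mean cpm versus infected untreated cells. Host-cell toxicity checked by phase-contrast microscopy.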

Trypanosoma cruzi [6] = experiment: (§2) Percent Inhibition of growth of uM; assay type: functional
Outline: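 Y-strain T. cruzi epimastigotes grown at 28 °C in brain-heart infusion (37 g/L) with hemin (20 mg/L) and 10% newborn calf serum. Start inoculum (2-3) × 10^6 cells/mL. Four concentrations (1, 10, 50, 100 µg/mL), each in quadruplicate, with at most 1% ethanol. Growth read as A600 at start and end; percent inhibition taken against untreated cultures. IC50 estimated by linear and polynomial regression.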

Trypanosoma cruzi [7] = experiment: as §2; assay type: functional; outline: as §1; remark: listed apart in the source
Trypanosoma cruzi [8] = experiment: Inhibitory activity towards Trypanosoma cruzi

IC50 (Trypanosoma cruzi [1])	SMILES	other results
62.1 µM	c1ccc(Oc2ccc(OCCSc3ccccc3)cc2)cc1	
> 70 µM	Clc1ccccc1OCCOC1CCCCO1 (stereo not drawn)	Inhibition (Trypanosoma cruzi [2]): 22%
16.8 µM	N#CSCCOc1ccccc1	
> 60 µM	C=CCc1cc(Oc2ccccc2)ccc1OCCOC1CCCCO1 (stereo not drawn)	
> 70 µM	Cc1cccc(OCCOC2CCCCO2)c1C (stereo not drawn)	
> 70 µM	[O-][S+](c1ccccc1)c1ccc(OCCOC2CCCCO2)cc1 (stereo not drawn)	
7.7 µM	N#CSCCOc1ccc([S+]([O-])c2ccccc2)cc1 (stereo not drawn)	IC50 (Trypanosoma cruzi [3]): 58.8 µM
> 70 µM	Cc1ccccc1OCCOC1CCCCO1 (stereo not drawn)	
13.3 µM	Cc1cccc(C)c1OCCSC#N	IC50 (Trypanosoma cruzi [3]): > 70 µM
> 60 µM	C=CCc1cc(Oc2ccccc2)ccc1OCCSC#N	IC50 (Trypanosoma cruzi [3]): > 70 µM
> 70 µM	O=C(NCCOc1ccc(Oc2ccccc2)cc1)C1CC1	inhibition at 70 µM (Trypanosoma cruzi [4]): 31%
18.8 µM	Cc1ccc(OCCSC#N)c(C)c1	IC50 (Trypanosoma cruzi [3]): 5 µM
14.5 µM	Cc1ccc(C)c(OCCSC#N)c1	
6.8 µM	C/C=C/c1cc(Oc2ccccc2)ccc1OCCSC#N	IC50 (Trypanosoma cruzi [3]): 14 µM
18.5 µM	N#CSCCOc1ccccc1I	IC50 (Trypanosoma cruzi [3]): > 70 µM
31.4 µM	c1ccc(Nc2ccc(OCCOC3CCCCO3)cc2)cc1 (stereo not drawn)	
> 70 µM	Cc1cccc(C)c1OCCOC1CCCCO1 (stereo not drawn)	
40.3 µM	CC(C)(C)/N=C(\S)NCCOc1ccc(Oc2ccccc2)cc1	
	CC(=O)N1CCN(c2ccc(OCC3COC(Cn4ccnc4)(c4ccc(Cl)cc4Cl)O3)cc2)CC1 (stereo not drawn) [KETOCONAZOLE]	Inhibition (Trypanosoma cruzi [6]): 18%
> 100 µM	CSCCOc1ccc(Oc2ccccc2)cc1	Inhibition (Trypanosoma cruzi [2]): 18%
11.4 µM	N#CSCCOc1ccccc1Cl	

IC50 (Trypanosoma cruzi [1])	SMILES	other results
> 60 µM	c1ccc(CSCCOc2ccc(Oc3ccccc3)cc2)cc1	Inhibition (Trypanosoma cruzi [2]): 41%
20.2 µM	N#CSCCOc1ccccc1Br	
> 60 µM	C/C=C/c1cc(Oc2ccccc2)ccc1OCCOC1CCCCO1 (stereo not drawn)	
12.1 µM	Cc1ccc(OCCSC#N)cc1	
> 70 µM	Cc1ccc(C)c(OCCOC2CCCCO2)c1 (stereo not drawn)	Inhibition (Trypanosoma cruzi [2]): 15%
> 70 µM	c1ccc(Cn2c3ccccc3c3ccc(OCCOC4CCCCO4)cc32)cc1 (stereo not drawn)	
> 60 µM	Ic1ccccc1OCCOC1CCCCO1 (stereo not drawn)	Inhibition (Trypanosoma cruzi [2]): 20%
4.7 µM	Cc1ccc(S(=O)(=O)c2cc(Oc3ccccc3)ccc2OCCSC#N)cc1	
32.2 µM	S=C(NCCOc1ccc(Oc2ccccc2)cc1)SCc1ccccc1	IC50 (Trypanosoma cruzi [3]): > 70 µM
> 70 µM	Cc1ccc(OCCOC2CCCCO2)cc1 (stereo not drawn)	Inhibition (Trypanosoma cruzi [2]): 11%
15.9 µM	S=C=NCCOc1ccc(Oc2ccccc2)cc1	IC50 (Trypanosoma cruzi [3]): 46.7 µM
> 70 µM	Cc1cc(C)cc(OCCOC2CCCCO2)c1 (stereo not drawn)	
33.3 µM	C=CCSC(=S)NCCOc1ccc(Oc2ccccc2)cc1	IC50 (Trypanosoma cruzi [3]): > 70 µM
> 70 µM	O=C=NCCOc1ccc(Oc2ccccc2)cc1	Inhibition (Trypanosoma cruzi [7]): 28%
16.4 µM	Cc1ccccc1OCCSC#N	
45.6 µM	CS/C(S)=N/CCOc1ccc(Oc2ccccc2)cc1	IC50 (Trypanosoma cruzi [3]): 27.4 µM
> 70 µM	Cc1ccc(OCCOC2CCCCO2)c(C)c1 (stereo not drawn)	
> 70 µM	Cc1ccc(S(=O)(=O)c2cc(Oc3ccccc3)ccc2OCCOC2CCCCO2)cc1 (stereo not drawn)	
19.3 µM	Cc1cc(C)cc(OCCSC#N)c1	
14.8 µM	Cc1cccc(OCCSC#N)c1C	
> 70 µM	[N-]=[N+]=NCC(O)COc1ccc(Oc2ccccc2)cc1 (stereo not drawn)	

SMILES	IC50 (Trypanosoma cruzi [1])	other results
C[S@+]([O-])CCCCN=C=S [L-SULFORAPHANE]	102 µM	
N#CSCCOc1ccc(Nc2ccccc2)cc1	3.3 µM	Inhibition (Trypanosoma cruzi [5]): 10%; IC50 (Trypanosoma cruzi [3]): 41.1 µM
c1ccc(Oc2ccc(OCC3CN3)cc2)cc1 (stereo not drawn)	41.5 µM	
N#CSCCOc1ccc2c(c1)[nH]c1ccccc12	10.3 µM	
C[S+]([O-])CCCCN=C=S (stereo not drawn) [SULFORAPHANE]	> 120 µM	IC50 (Trypanosoma cruzi [8]): 15 µM
